Source: ChEMBL document CHEMBL4513216, “Probing the Open Global Health Chemical Diversity Library for Multistage-Active Starting Points for Next-Generation Antimalarials” (ACS Infect Dis, 2020)

Test: Toxicity liver stage against HepG2, at 10uM
Type: cell-based
Parameters: test concentration 10 uM, cell line HepG2-A16-CD81EGFP
Conditions: human, HepG2-A16-CD81EGFP cells; read-out: INHIBITION
How it was run: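 Uninfected HepG2-A16-CD81EGFP cells, 3 × 10^3 per well, 1536-well, plated on prespotted compound at 10 μM final, parasite-free screening media added to match infected plates; puromycin 10 μM positive, DMSO 0.5% negative; run in parallel with 48 h PbLuc assay at 37 °C, 5% CO2; viability by CellTiter-Glo luminescence, normalized to controls.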

Row | Compound | cytotoxicity at 10 µM [%]
1 | Cc1ccc(F)cc1NC(=O)NCC(C)N1CCOCC1 (stereo not given) | 2.6
2 | CN(C)c1nc2sc(C(=O)N3CCN(C(=O)OC(C)(C)C)CC3)cc2s1 | 1.71
3 | Cc1ccc(S(=O)(=O)Cc2noc([C@@H]3C[C@@H](O)CN3)n2)cc1 | -5.78
4 | CS(=O)(=O)c1ccc(CNC[C@H]2COCc3nc4ccccc4n32)cc1 | -1.28
5 | Cn1ccnc1CN1C[C@H]2CN(S(C)(=O)=O)CCN2C1=O | -6.04
6 | O=C(NC1CCCc2c1[nH]c1ccc(F)cc21)c1n[nH]c2c1CCCC2 (stereo not given) | 46.4
7 | O=C(O)C1CCN(c2nc3c(-c4ccccc4F)csc3c(=O)[nH]2)CC1 | -10
8 | CN(C)C1COC2(CCN(C(=O)c3cccnc3)CC2)C1 (stereo not given) | 3.53
9 | Cc1ccc(C(=O)N2CCO[C@H]3[C@H](OCCN(C)C)CC[C@@H]32)cn1 | 4.85
10 | O=C(CCn1ccc2ccc(Cl)cc21)NCc1ccc(C(=O)O)cc1 | -0.411
11 | CCCc1nnsc1C(=O)NCC1CCN(c2ccccn2)CC1 | -16.7
12 | COCC1c2nnn(CC3CC3)c2CCN1C(=O)Cc1cccs1 (stereo not given) | -15.8
13 | O=C(c1cc2cccc(F)c2[nH]1)N1C[C@@H](O)[C@H](N2CCOCC2)C1 | 0.0453
14 | CNc1cc(CCNC(=O)C2CCCC2)nc(-c2ccccn2)n1 | 1.76
15 | Cc1nnc(N2CCOC(C)(C(=O)N(C)C)C2)c2ccccc12 (stereo not given) | 10.4
16 | Cn1cnc2ccc(NC(=O)CC3CCN(S(C)(=O)=O)CC3)cc21 | 22.6
17 | Cn1cc(Cl)c(C(=O)N2CCc3nc4sccc4c(=O)n3CC2)n1 | -3.04
18 | COCCN1CCN(Cc2cnc(C)nc2)CC1 | -22.8
19 | Cc1nn(C)c(C)c1CN1CCCC1c1nccc(CN(C)C)n1 (stereo not given) | -28.1
20 | O=C(c1cccnc1)N1CCCC(Cc2nccs2)C1 (stereo not given) | -2.86
21 | CC(CNC(=O)c1cc(-n2cccn2)ccn1)Cn1ccnc1 (stereo not given) | -3.43
22 | CC(C)(C)c1ccc2c(c1)CCN2C(=O)c1nc(=O)[nH][nH]1 | -3.74

Row | Compound | cytotoxicity at 10 µM [%]
23 | Cc1ccc(CN(C)C(=O)C(C)n2cncn2)o1 (stereo not given) | -3.33
24 | O=c1[nH]c(C2CCOC2)nc2ccc(Cl)cc12 (stereo not given) | -12
25 | CC(C)c1nc(CN2CCN(C(=O)OC(C)(C)C)C(C)C2)no1 (stereo not given) | 1.62
26 | CCSc1cc(C(=O)NC(C)c2cccc(N3CCOC3=O)c2)ccn1 (stereo not given) | 24.1
27 | CC(C)COC(=O)N1CCCN(C(C)c2nc(C(C)C)no2)CC1 (stereo not given) | 6.85
28 | Cc1nc2n(n1)CC(NCc1ccccc1OCC(=O)N(C)C)CC2 (stereo not given) | 7.61
29 | O=C(Nc1cccs1)N(CCO)CCOCC(F)(F)F | 3.84
30 | Cc1ccc(C)c(S(=O)(=O)NC(=O)COc2cccc(C#N)c2)c1 | 9.7
31 | CC(NC(=O)Nc1ccc(OC2CCCC2)cc1)c1nc[nH]n1 (stereo not given) | -5.42
32 | CS(=O)(=O)CCCSc1cccc(C#N)c1 | -1.38
33 | CNC(=O)CN1CCN(C(=O)Nc2ccc(Cl)cc2F)CC1 | 1.41
34 | Cc1cccc(NC(=O)c2sc(C)nc2C)n1 | 5.52
35 | COc1cccc2[nH]cc(CCNC(=O)N3CCOCC3C3CC3)c12 (stereo not given) | 12.1
36 | Cc1cc(CNC(=O)N2CCN(Cc3ccccc3)C[C@H]2C)on1 | -131
37 | O=C(CS(=O)(=O)C1CCCC1)NC1CCCc2cc(OC(F)F)ccc21 (stereo not given) | 4.84
38 | Cc1nccn1CCCNc1ccc(Cl)c(C#N)n1 | -7.62
39 | COCC(C)NC(=O)CN1CCCC1 (stereo not given) | -7.42
40 | COc1ccc(C(NCc2cccc(C#N)c2)C(C)C)cc1 (stereo not given) | 17
41 | Cc1ccc(N2CCCC(N3CCC4(CC3)OCCO4)C2=O)cc1 (stereo not given) | 6.7
42 | Cc1n[nH]cc1CNC1(c2ccc(Br)cc2)CC1 | 13.9
43 | O=C(NCC1(O)CCSC1)c1cccc(-n2cccn2)c1 (stereo not given) | -3.5
44 | COc1cccc(NC(=O)CNc2ccc(C(=O)N(C)C)c(Cl)c2)c1 | 6.91

Row | Compound | cytotoxicity at 10 µM [%]
45 | Cc1ccc(NC(=O)N(C)CC(O)COCCOC(C)C)c(Br)c1 (stereo not given) | 11.2
46 | CC1CN(c2ccc(C#N)cn2)CCN1c1ccc2nncn2n1 (stereo not given) | 1.42
47 | O=C(NCC(O)C1CC1)Nc1cnn(Cc2ccccc2)c1 (stereo not given) | 4.85
48 | Cc1cccn2cc(C[S+]([O-])Cc3noc(C(C)C)n3)nc12 (stereo not given) | 6.13
49 | CCCc1nc(CNc2ccc(F)c(F)c2)no1 | 8.93
50 | Cc1cc(S(=O)(=O)Nc2cccc(-n3cccc3)c2)sc1C(=O)O | -2.23
51 | CNC(=O)CS(=O)(=O)Cc1coc(-c2ccc(F)cc2)n1 | -9.44
52 | Cc1cc(-c2nnn(CCC(N)=O)n2)ccc1F | -8.71
53 | Cc1noc(C(C)C)c1C(=O)N1CCOCC1CC(=O)c1ccco1 (stereo not given) | 2.09
54 | Cc1cccc(CNCc2c(C)nn(C)c2N2CCOCC2)n1 | -10.9
55 | CCc1ccc(C(=O)Nc2ccc(CC3CC(=O)NC3=O)cc2)cc1 (stereo not given) | -13.5
56 | Cc1cnn(CC2CN(CCc3ccncc3)CCO2)c1 (stereo not given) | -13.6
57 | CO[C@@H]1CC[C@H]2[C@H]1OCCN2C(=O)c1nn(C)c2ccccc12 | 1.31
58 | Cc1nc(CN2CCO[C@@H]3CN(C(=O)CN(C)C)CC[C@@H]3C2)cs1 | -0.587
59 | CCc1ccc(CN2CCN(c3cccc(OC)c3)C(=O)C2)nc1 | 1.76
60 | Cn1ccnc1-c1ccc(NCC2COc3ccccc3O2)nn1 (stereo not given) | 3.31
61 | C[C@@H]1CN(C(=O)c2nc3ccc(Cl)cn3c2-c2ncc[nH]2)C[C@H](C)O1 | -6.01
62 | Cc1noc(C)c1CN1C[C@@H](NC(=O)N(C)C)[C@H](C(C)C)C1 | 5.35
63 | COc1ccc2[nH]nc(CN3CCC(C(C)N(C)C)CC3)c2c1 (stereo not given) | -1.45
64 | COc1ccccc1C1CNC(=O)c2nc(-c3c(C)n[nH]c3C)[nH]c2C1 (stereo not given) | -8
65 | N[C@@H]1CC[C@H](C(=O)NCCc2nc(-c3ccccc3)cs2)C1 | -11.3
66 | CC(C)OC(=O)N1CCC(c2nnc(Cn3ccnc3)n2C)CC1 | -120

Row | Compound | cytotoxicity at 10 µM [%]
67 | COc1ccc(OCc2cc(C(=O)N3CCOCC3)n[nH]2)c(Cl)c1 | -3.66
68 | COc1nccnc1N1CCC2(CCCN(C(C)C)C2=O)C1 (stereo not given) | 2.57
69 | CC(C)N1CC2(CCCN(c3ccccn3)C2)CCC1=O (stereo not given) | -0.608
70 | Cc1ccc(CC(=O)N2C[C@@H](CN(C)C)[C@@H](CO)C2)cc1C | -14
71 | CCc1nc(NC(=O)NCCc2cccc(C)n2)nn1C | 2.48
72 | OCCN1CCc2[nH]nc(C(c3ccccc3)c3ccccc3)c2C1 | -2.98
73 | O=C(C1CC(=O)N(C2CC2)C1)N1CCN(CCn2cccc2)CC1 (stereo not given) | -12
74 | CCS(=O)(=O)c1ccccc1N1CCC(NC(=O)C2CC2)CC1 | -1.58
75 | Cn1cc(CCNCc2cc(Cl)c3c(c2)OCCO3)cn1 | -9.69
76 | Cc1noc(C)c1CC(=O)NCc1ccnc(OCC(F)(F)F)c1 | -7.83
77 | COc1ccc(C)cc1C(=O)N1CCCC(n2nc(C)nc2C)C1 (stereo not given) | -5.68
78 | O=C(CCCN1C(=O)CCC1=O)NCC1(c2ccccc2)CCC1 | -17.1
79 | CC(NC(=O)NCCn1ccnc1)c1ccc2c(c1)OCCCO2 (stereo not given) | -7.27
80 | CN(Cc1nnc(C2CC2)o1)C1CCCN(c2cccnn2)C1 (stereo not given) | -10.7
81 | CC(C)(C)c1cc(NC(=O)CN2CCc3cncnc3C2)on1 | -8.78
82 | CCOCCN1CCN(Cc2cccc(C(=O)N(C)C)c2)CC1C (stereo not given) | 3.57
83 | O=C(c1ccc2c(c1)OCO2)N1CCCC(n2ccnc2)C1 (stereo not given) | -7.6
84 | Cc1cnn(CC2CCCN2Cc2noc(C(C)(C)C)n2)c1 (stereo not given) | -10.7
85 | COc1cccc(S(=O)(=O)NC(=O)CCC2CCCO2)c1 (stereo not given) | -14.7
86 | COc1ccc(COCC(=O)N2CCCC(n3cncn3)C2)cc1 (stereo not given) | -11.1
87 | Cc1cnn(CC2CN(Cc3nc(-c4ccco4)no3)CCO2)c1 (stereo not given) | -20.3
88 | CN(Cc1cn(-c2ccccc2)nn1)C1CCCN(c2cccnn2)C1 (stereo not given) | -20.5

Row | Compound | cytotoxicity at 10 µM [%]
89 | CC(C)c1n[nH]c(C2CN(Cc3nnc(C4CC4)o3)CCO2)n1 (stereo not given) | -10.1
90 | Cc1csc(N2CCCN(C(=O)c3cnns3)CC2)n1 | 5.92
91 | CCOc1nnc(CNC2CCCN(c3ccc(C)nn3)C2)s1 (stereo not given) | -9.31
92 | COCc1ccccc1CNCc1c(C)nn(C)c1N(C)C | -8.45
93 | CCOc1c(CNCCCn2ccnc2)cc(Cl)cc1OC | -3.88
94 | O=C(C1CCCC1)N1CCCC2(CCN(c3cnccn3)CC2)C1 | 9.53
95 | O=C(NCC1CC1)[C@@H]1CCO[C@@H]2CCN(Cc3ccsc3)C[C@H]21 | -76.5
96 | CCc1ncnc2c1CCN(Cc1ccccn1)CC2 | 1.39
97 | CC(C)c1nn(C)c(N(C)C)c1CNCc1ccccc1CO | -9.89
98 | CC(=O)N1[C@H](CN(C)C)C[C@@H]2CN(C(=O)c3cccn3C)CC[C@@H]21 | 2.53
99 | CC(C)CNC(=O)[C@H]1CCS(=O)(=O)[C@@H]2CN(Cc3ccc(Cl)cc3)C[C@H]12 | -13.9
100 | O=C1CC2(CCN(CCO)C2)CN1c1cccc(F)c1 (stereo not given) | -149
101 | CC(C)N(C)Cc1cn2c(n1)CN(C(=O)Cc1ccsc1)CC2 | -11.1
102 | O=C(NCc1cccnc1)[C@@H]1C[C@@H]2CCN(c3ncc(F)cn3)C[C@@H]2O1 | -72.1
103 | CCCN1CCc2[nH]nc(C(=O)N3CCNC(=O)C3)c2C1 | 14.9
104 | CCN1CCC2(CC1)CC(NC(=O)c1ccnnc1)c1ccccc12 (stereo not given) | -6.9
105 | Cn1nc(Cn2ccnc2)c2c1CN(Cc1ccoc1)C2 | 0.319
106 | CN1Cc2ccccc2CC2(CCN(CCO)CC2)C1=O | -6.58
107 | COCC1CN(C(=O)COc2ccccc2C)Cc2ncn(C)c21 (stereo not given) | -2.17
108 | CNC(=O)C1CCC2(CCNCC2)C1 (stereo not given) | 6.41
109 | CN1C(=O)CC(c2cnn(C)c2)C12CCN(CC1CCOCC1)CC2 (stereo not given) | -3.19
110 | CN(C)CCN1CCC2[C@@H]1CCN2Cc1ccc2c(c1)OCO2 (stereo not given in full) | -4.28
